Active and inactive are the calls of the source. No cut-off for these calls is given here.
Columns and labels:
Burkholderia multivorans [1] = assay: Potentiation of colistin-induced antibacterial activity against Burkholderia multivorans B10 assessed as colistin MIC at 50 uM incubated for 20 hrs by susceptibility testing (Rvb > 128 ug/ml); format: functional
Summary of the method: (§1)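 Colistin MIC by broth microdilution in cation-adjusted Mueller-Hinton broth, log-phase cells at final 5×10^5 cfu/mL. Two-fold colistin dilutions in duplicate with sulfonamide at final 0.05 mM (from 10 mM DMSO stock); 20 h at 37 °C. OD550 read. MIC taken as the lowest colistin level reducing growth ≥80% versus growth control. At least two replicates.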

Acinetobacter baumannii [2] = assay: Antimicrobial activity against Acinetobacter baumannii ATCC 15308 assessed as microbial growth inhibition at 50 uM incubated for 20 hrs by broth microdilution method; format: functional, organism-based
Summary of the method: (§2)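 Overnight cultures in cation-adjusted Mueller-Hinton broth, subcultured 1:100; log-phase cells at final 1×10^5 cfu/mL exposed to sulfonamide at final 0.05 mM (from 10 mM DMSO stock) for 20 h at 37 °C. OD550 read after shaking. Growth expressed as percent of 0.5% DMSO control wells. Screened at least twice.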

Escherichia coli [3] = assay: Antimicrobial activity against Escherichia coli ATCC 9637 assessed as microbial growth inhibition at 50 uM incubated for 20 hrs by broth microdilution method; format: functional, organism-based; summary of the method: as §2
Pseudomonas aeruginosa [4] = assay: Antimicrobial activity against Pseudomonas aeruginosa PAO1 assessed as microbial growth inhibition at 50 uM incubated for 20 hrs by broth microdilution method; format: functional, organism-based; summary of the method: as §2
Burkholderia multivorans [5] = assay: Inhibition of biofilm formation in Burkholderia multivorans B10 at 0.05 mM incubated for 24 hrs by crystal violet method relative to control; format: functional; conditions: B10, 24 h
Summary of the method: (§3)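 Crystal violet assay in LB: log-phase bacteria at final 1×10^5 cfu/mL with sulfonamide at final 0.05 mM, 24 h at 37 °C. Biomass read at OD620, then wells washed, biofilm heat-fixed 65 °C 15 min, stained 0.1% crystal violet 15 min, dye eluted in 30% acetic acid, OD550 read. Neat DMSO control taken as 100%. Duplicates, at least two independent experiments; one-way ANOVA.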

Pseudomonas aeruginosa [6] = assay: Inhibition of biofilm formation in Pseudomonas aeruginosa PAO1 at 0.05 mM incubated for 24 hrs by crystal violet method; format: functional, organism-based; summary of the method: as §3
[7] = tested on: Stenotrophomonas maltophilia; assay: Inhibition of biofilm formation in Stenotrophomonas maltophilia K279a clinical isolate of rpf-1 subpopulation at 0.05 mM incubated for 24 hrs by crystal violet method; format: functional, organism-based; summary of the method: as §3
Acinetobacter baumannii [8] = assay: Potentiation of colistin-induced antibacterial activity against Acinetobacter baumannii ATCC 15308 assessed as colistin MIC at 50 uM incubated for 20 hrs by susceptibility testing (reference value: 0.25 to 0.5 ug/ml); format: functional; summary of the method: as §1
Escherichia coli [9] = assay: Potentiation of colistin-induced antibacterial activity against Escherichia coli ATCC 9637 assessed as colistin MIC at 50 uM incubated for 20 hrs by susceptibility testing (reference value: 0.125 to 0.25 ug/ml); format: functional; summary of the method: as §1
Burkholderia cepacia = assay: Potentiation of colistin-induced antibacterial activity against Burkholderia cepacia R6193 assessed as colistin MIC at 50 uM incubated for 20 hrs by susceptibility testing (Rvb > 256 ug/ml); format: functional; summary of the method: as §1
Burkholderia cenocepacia = assay: Potentiation of colistin-induced antibacterial activity against Burkholderia cenocepacia 289 assessed as colistin MIC at 50 uM incubated for 20 hrs by susceptibility testing (Rvb > 256 ug/ml); format: functional; summary of the method: as §1
Pseudomonas aeruginosa [10] = assay: Potentiation of colistin-induced antibacterial activity against Pseudomonas aeruginosa assessed as colistin MIC at 50 uM incubated for 20 hrs by susceptibility testing (reference value: 1 to 2 ug/ml); format: functional; summary of the method: as §1
[11] = tested on: Stenotrophomonas maltophilia; assay: Potentiation of colistin-induced antibacterial activity against Stenotrophomonas maltophilia K279a assessed as colistin MIC at 50 uM incubated for 20 hrs by susceptibility testing (reference value: 2 to 8 ug/ml); format: functional; summary of the method: as §1
Acinetobacter baumannii [12] = assay: Inhibition of biofilm formation in Acinetobacter baumannii ATCC 15308 at 0.05 mM incubated for 24 hrs by crystal violet method relative to control; format: functional; conditions: ATCC 15308, 24 h; summary of the method: as §3

Row | SMILES | MIC (Burkholderia multivorans [1]) [µg/mL] | MIC (Acinetobacter baumannii [8]) [µg/mL] | MIC (Escherichia coli [9]) [µg/mL] | MIC (Burkholderia cepacia) [µg/mL] | MIC (Burkholderia cenocepacia) [µg/mL] | MIC (Pseudomonas aeruginosa [10]) [µg/mL] | MIC [11] [µg/mL] | growth inhibition (GI) (Acinetobacter baumannii [2]) | growth inhibition (GI) (Escherichia coli [3]) | growth inhibition (GI) (Pseudomonas aeruginosa [4]) | inhibition at 50 µM (Burkholderia multivorans [5]) [%] | inhibition (Pseudomonas aeruginosa [6]) | inhibition [7] | inhibition at 50 µM (Acinetobacter baumannii [12]) [%]
1 | CCCCCCCCCc1ccccc1C(=O)NS(=O)(=O)c1ccc(C(C)(C)C)cc1 | > 128 | 0.5 | 0.5 | > 256 | > 256 | 1 | 4 | inactive | inactive | inactive | > 35 | inactive | inactive | 
2 | CCCCCCCCCc1ccccc1C(=O)NS(=O)(=O)c1cccc(F)c1 | > 128 | 0.25 | 0.25 | > 256 | > 256 | 1 | 0.5 | inactive | inactive | inactive |  | inactive | inactive | 27
3 | CCCCCCCCCc1ccccc1C(=O)NS(=O)(=O)c1ccccc1F | > 128 | 0.25 | 0.25 | > 256 | > 256 | 1 | 1 | inactive | inactive | inactive |  | inactive | inactive | 27
4 | CCCCCCCCCc1ccccc1C(=O)NS(=O)(=O)c1ccc(OC)cc1 | > 128 | 0.25 | 0.25 | > 256 | > 256 | 1 | 1 | inactive | inactive | inactive |  | inactive | inactive | 41
5 | CCCCCCCCCc1ccccc1C(=O)NS(=O)(=O)c1ccccc1 | > 128 | 0.25 | 0.25 | > 256 | > 256 | 1 | 0.5 | inactive | inactive | inactive |  | inactive | inactive | 

Second part, led by results:

Row | MIC (Burkholderia multivorans [1]) [µg/mL] | MIC (Acinetobacter baumannii [8]) [µg/mL] | MIC (Escherichia coli [9]) [µg/mL] | MIC (Burkholderia cepacia) [µg/mL] | MIC (Burkholderia cenocepacia) [µg/mL] | MIC (Pseudomonas aeruginosa [10]) [µg/mL] | MIC [11] [µg/mL] | SMILES | growth inhibition (GI) (Acinetobacter baumannii [2]) | growth inhibition (GI) (Escherichia coli [3]) | growth inhibition (GI) (Pseudomonas aeruginosa [4]) | inhibition at 50 µM (Burkholderia multivorans [5]) [%] | inhibition (Pseudomonas aeruginosa [6]) | inhibition [7] | inhibition at 50 µM (Acinetobacter baumannii [12]) [%]
6 | > 128 | 0.125 | 0.063 | > 256 | > 256 | 1 | 0.5 | CCCCCCCCC/C=C\C(=O)O | inactive | inactive | inactive |  | inactive | inactive | 38
7 | > 128 | 0.125 | 0.125 | > 256 | > 256 | 1 | 1 | CCCCCCCCCc1ccccc1C(=O)NS(=O)(=O)C1CC1 | inactive | inactive | inactive |  | inactive | inactive | 
8 | > 128 | 0.5 | 0.5 | > 256 | > 256 | 2 | 1 | CCCCCCCCCc1ccccc1C(=O)NS(=O)(=O)c1ccc([N+](=O)[O-])cc1 | inactive | inactive | inactive |  | inactive | inactive | 50
9 | > 128 | 0.25 | 0.25 | > 256 | > 256 | 1 | 0.5 | CCCCCCCCCc1ccccc1C(=O)NS(=O)(=O)CCC(F)(F)F | inactive | inactive | inactive |  | inactive | inactive | 
